Among the data in ChEMBL document CHEMBL1124951, “N-phenyl-2-pyridinecarbothioamides as gastric mucosal protectants” (J Med Chem, 1990) are inhibition in vivo, ED50 and LD50 values, retold here.

Data set [1] concerns Rattus norvegicus. Put plainly: Percent inhibition against ethanol-induced gastric lesions in male albino rat was determined at a dose of 10 mg/Kg. In kind it is functional. The following applies: Stomach. The method in brief:
(§1)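 Charles River male albino rats (190-219 g), food withheld 18-24 h with water available. Drug or vehicle given orally 1 h before ethanol (1 mL per rat po). Rats killed by CO2 asphyxiation 1 h after ethanol. Lesions scored single blind by size (mm2) and number per size category. Percent inhibition taken against the vehicle group mean; ED50 with 95% confidence limits obtained by regression of dose-response data.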

In data set [2] the test system is Rattus norvegicus. Put plainly: Percent inhibition against ethanol-induced gastric lesions in male albino rat was determined at a dose of 25 mg/Kg. In kind it is functional. The following applies: Stomach. The method in brief:
as §1

Data set [3] has as its system Rattus norvegicus. Put plainly: Compound was evaluated for antisecretory action in the pylorus-ligated rat model (PLR) at 100 mg/kg;NS=No significant activity at 100 mg/kg. It counts as functional, organism-based. In outline: (§2)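 Drug or vehicle given orally. After 1 h, rats anesthetized with methohexital (30 mg/kg ip) and the pylorus ligated through a midline incision. Killed by CO2 4 h after surgery. Gastric volume measured and acid titrated to pH 7.0 with 0.1 N NaOH. Total acid output (microequivalents per 4 h) = volume × acid concentration.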

The species entered for data set [4] is Rattus norvegicus. Put plainly: Compound was evaluated for activity against ethanol-induced gastric lesions. It counts as functional. The following applies: Stomach. The method in brief: as §1
The species entered for data set [5] is Rattus norvegicus. Put plainly: Compound was evaluated for activity in acute lethality model; NL=Not lethal. The following applies: in vivo. It counts as ADME, organism-based.
The species named for data set [6] is Rattus norvegicus. Put plainly: Compound was evaluated for activity in stress-induced ulcers. In kind it is functional. In outline:
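Rats dosed po with drug or vehicle 30 min before immobilization in restrainers at 4-5 °C for 3 h, then euthanized. Gastric ulcers graded by size and number, with percent inhibition taken against the control mean. ED50 with 95% confidence limits obtained by regression of dose-response data.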

For data set [7], the species on record is Rattus norvegicus. Put plainly: Compound was evaluated for antisecretory action in the pylorus-ligated rat model (PLR). It counts as functional. The method in brief:
as §2

The test system of data set [8] is Rattus norvegicus. Put plainly: Compound was evaluated for activity against ethanol-induced gastric lesions mg/kg;NS=No significant activity at 25 mg/kg. It counts as functional, organism-based. The following applies: Stomach. Further details: dose 25 mg/kg. In outline: as §1
Data set [9] is filed under the species Rattus norvegicus. Put plainly: Compound was evaluated for activity in acute lethality model. To be noted: in vivo. In kind it is ADME, organism-based.
Data set [10] deals with Rattus norvegicus. Put plainly: Percent inhibition against ethanol-induced gastric lesions in male albino rat was determined at a dose of 50 mg/Kg (po). It counts as functional. The following applies: Stomach. In outline:
as §1

For data set [11], the species on record is Rattus norvegicus. Put plainly: Effective dose against ethanol-induced gastric lesions in male albino rat when given perorally was determined; 0.5-1.5. In kind it is functional. The following applies: Stomach, po. In outline: as §1
The test system of data set [12] is Rattus norvegicus. Put plainly: Percent inhibition against ethanol-induced gastric lesions in male albino rat was determined at a dose of 5 mg/Kg (po). It counts as functional. The following applies: Stomach. The method in brief:
as §1

For data set [13], the system named is Rattus norvegicus. Put plainly: Percent inhibition against ethanol-induced gastric lesions in male albino rat was determined at a dose of 5 mg/Kg. In kind it is functional. The following applies: Stomach. The method in brief: as §1
The species entered for data set [14] is Rattus norvegicus. Put plainly: Effective dose against ethanol-induced gastric lesions in male albino rat when given perorally was determined; 2.4-11. In kind it is functional. The following applies: Stomach, po. The method in brief: as §1
The species entered for data set [15] is Rattus norvegicus. Put plainly: Effective dose against ethanol-induced gastric lesions in male albino rat when given perorally was determined; 3.0-10. The following applies: Stomach, po. It counts as functional. In outline: as §1
Data set [16] has as its system Rattus norvegicus. Put plainly: Compound was evaluated for antisecretory action in the pylorus-ligated rat model (PLR) at 100 mg/kg (po); No significant activity at 100 mg/kg. In kind it is functional, organism-based. The method in brief:
as §2

For data set [17], the species on record is Rattus norvegicus. Put plainly: Effective dose against ethanol-induced gastric lesions in male albino rat when given perorally was determined; 0.2-4.7. To be noted: Stomach, po. In kind it is functional. The method in brief: as §1
A short description of data set [18]: Compound was evaluated for lethal activity through acute lethality model when given perorally. The following applies: rat, in vivo, po. In kind it is ADME, organism-based.
Data set [19] relates to Rattus norvegicus. Put plainly: Compound was evaluated for activity in stress-induced ulcer rat (po). It counts as functional. The method in brief:
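Rats dosed po with drug or vehicle 30 min before immobilization in restrainers at 4-5 °C for 3 h, then euthanized. Gastric ulcers graded by size and number, with percent inhibition taken against the control mean.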

Data set [20] is filed under the species Rattus norvegicus. Put plainly: Effective dose against ethanol-induced gastric lesions in male albino rat when given perorally was determined; 1.2-5.9. It counts as functional. The following applies: Stomach, po. The method in brief:
as §1

Data set [21] deals with Rattus norvegicus. Put plainly: Percent inhibition against ethanol-induced gastric lesions in male albino rat was determined at a dose of 100 mg/Kg (po). In kind it is functional. The following applies: Stomach. The method in brief: as §1

The source made the active and inactive calls. The calls are words filed in the database; no cut-off is given here.

By inhibition in vivo is commonly meant the relative decrease from the control value, in per cent. Take `CN1CCN(Cc2cccc(NC(=S)c3ccccn3)c2)CC1`: the inhibition in vivo at 10 mg/kg in the data set with Rattus norvegicus [1] was 10%.

As for `Fc1cc(F)cc(NC(=S)c2ccncc2)c1`, the inhibition in vivo at 25 mg/kg in the data set on Rattus norvegicus [2] came out at 85%.

On to `CCN(C(=S)c1ccccn1)c1cc(F)cc(F)c1`, for which the inhibition in vivo at 10 mg/kg in the data set on Rattus norvegicus [1] turned out to be 13%.

What is called ED50 is the midpoint of the dose-response relation. By LD50 is commonly meant the dose at which mortality reaches 50%. Turning to `O=S(=O)(OC[C@H]1O[C@@H](O[C@]2(COS(=O)(=O)[O][Al]([OH])[OH])O[C@H](OS(=O)(=O)[O][Al]([OH])[OH])[C@@H](OS(=O)(=O)[O][Al]([OH])[OH])[C@@H]2OS(=O)(=O)[O][Al]([OH])[OH])[C@H](OS(=O)(=O)[O][Al]([OH])[OH])[C@@H](OS(=O)(=O)[O][Al]([OH])[OH])[C@@H]1OS(=O)(=O)[O][Al]([OH])[OH])[O][Al]([OH])[OH].[OH][Al]([OH])[OH].[OH][Al]([OH])[OH].[OH][Al]([OH])[OH].[OH][Al]([OH])[OH].[OH][Al]([OH])[OH].[OH][Al]([OH])[OH].[OH][Al]([OH])[OH].[OH][Al]([OH])[OH]`, the ED50 result with Rattus norvegicus [3] is “inactive”. This molecule also showed an ED50 in the data set listed under Rattus norvegicus [4] of 60 mg/kg. The LD50 entry in the data set filed under Rattus norvegicus [5] is recorded as “Not lethal”.

With `CNC(=C[N+](=O)[O-])NCCSCc1ccc(CN(C)C)o1` [RANITIDINE], the values for the ED50 in the data set listed under Rattus norvegicus [6] and in the data set listed under Rattus norvegicus [7] were 3.6 mg/kg and 2.4 mg/kg, respectively. The ED50 result in the data set on Rattus norvegicus [8] is “inactive”. Also, the LD50 result in the data set filed under Rattus norvegicus [9] is reported as “Not Active”.

For the molecule `Fc1ccc(NC(=S)c2ccccn2)cc1Cl`, the inhibition in vivo at 25 mg/kg in the data set with Rattus norvegicus [2] was 56%.

`S=C(NCc1ccc2c(c1)OCO2)c1ccccn1`: the inhibition in vivo at 50 mg/kg in the data set with Rattus norvegicus [10] was 11%.

In the case of `Fc1ccc(NC(=S)c2ccccn2)cc1Cn1ccnc1`, in the data set filed under Rattus norvegicus [11], the ED50 was determined as 0.9 mg/kg.

On to `Cc1ccc(NC(=S)c2ccccn2)cc1Cl`, for which the inhibition in vivo at 25 mg/kg with Rattus norvegicus [2] stood at 22%.

Turning to `COc1ccc(NC(=S)c2ccccn2)cc1OC`, the inhibition in vivo at 5 mg/kg in the data set on Rattus norvegicus [12] worked out at 0%.

For the molecule `S=C(c1ccccn1)N1CCCc2ccccc21`, the inhibition in vivo at 10 mg/kg in the data set with Rattus norvegicus [1] was found to be 17%.

As for `S=C(c1ccccn1)N1CCN(c2ccccc2)CC1`, the inhibition in vivo at 50 mg/kg in the data set with Rattus norvegicus [10] is -6%.

As to `FC(F)(F)Oc1ccc(NC(=S)c2ccccn2)cc1`, the inhibition in vivo at 5 mg/kg in the data set on Rattus norvegicus [13] was found to be 35%.

With `O=C(Nc1cccc(F)c1)c1ccccn1`, in the data set on Rattus norvegicus [1], the inhibition in vivo at 10 mg/kg stood at 24%.

In the case of `N#Cc1cc(NC(=S)c2ccccn2)ccc1F`, the inhibition in vivo at 10 mg/kg with Rattus norvegicus [1] turned out to be 29%.

Regarding `O=C(O)c1cc(NC(=S)c2ccccn2)ccc1F`, the inhibition in vivo at 10 mg/kg with Rattus norvegicus [1] was 42%.

In turn, `S=C(Nc1ccccn1)c1cnccn1` displayed an ED50 in the data set listed under Rattus norvegicus [14] of 5.2 mg/kg.

Turning to `CCOC(=O)c1cc(NC(=S)c2ccccn2)ccc1F`, the inhibition in vivo at 10 mg/kg in the data set with Rattus norvegicus [1] amounted to 10%.

For `CN(C(=S)c1ccccn1)c1cc(F)cc(F)c1`, the inhibition in vivo at 25 mg/kg with Rattus norvegicus [2] came out at 40%.

As for `FC(F)(F)COc1cccc(NC(=S)c2ccccn2)c1`, the inhibition in vivo at 10 mg/kg in the data set with Rattus norvegicus [1] came to 7%.

Turning to `S=C(Nc1ccc(OCc2ccccc2)cc1)c1ccccn1`, the inhibition in vivo at 5 mg/kg in the data set with Rattus norvegicus [12] was 47%.

Consider `Fc1cc(F)cc(NC(=S)c2cccnc2)c1`, for which the inhibition in vivo at 25 mg/kg in the data set with Rattus norvegicus [2] is 55%.

For the molecule `CN(C(=S)c1ccccn1)c1cccc(F)c1`, the inhibition in vivo at 10 mg/kg with Rattus norvegicus [1] stood at 31%.

As to `N#CN/C(=N\c1ccccc1)c1ccccn1`, in the data set on Rattus norvegicus [13], the inhibition in vivo at 5 mg/kg is 37%.

Turning to `S=C(Nc1cc(Cl)cc(Cl)c1)c1ccccn1`, the inhibition in vivo at 25 mg/kg in the data set with Rattus norvegicus [2] turned out to be 89%.

On to `CSc1ccc(NC(=S)c2ccccn2)cc1`, for which the inhibition in vivo at 5 mg/kg in the data set with Rattus norvegicus [12] was 31%.

On to `S=C(c1ccccn1)N1CCOCC1`, for which, in the data set on Rattus norvegicus [10], the inhibition in vivo at 50 mg/kg worked out at 44%.

Turning to `S=C(Nc1cccc(CN2CCOCC2)c1)c1ccccn1`, the inhibition in vivo at 10 mg/kg in the data set on Rattus norvegicus [1] was determined as 64%.

Take `Cc1ccc(NC(=S)c2ccccn2)cc1F`: in the data set listed under Rattus norvegicus [15], the ED50 amounted to 5.4 mg/kg.

For the molecule `S=C(Nc1ccccc1)c1ccccn1`, the ED50 entry with Rattus norvegicus [16] is “inactive”. The ED50 came to 1.1 mg/kg in the data set filed under Rattus norvegicus [17] and 10 mg/kg in the data set with Rattus norvegicus [19]. The molecule further registered an LD50 in [18] of more than 1000 mg/kg.

With `COc1ccc(NC(=S)c2ccccn2)cc1Cl`, in the data set on Rattus norvegicus [2], the inhibition in vivo at 25 mg/kg amounted to 44%.

`S=C(Nc1ccccn1)c1ccccn1` returned an ED50 in the data set listed under Rattus norvegicus [20] of 2.6 mg/kg.

Regarding `S=C(Nc1cccc(CN2CCSCC2)c1)c1ccccn1`, the inhibition in vivo at 10 mg/kg in the data set with Rattus norvegicus [1] amounted to 32%.

`O=C(Nc1cc(F)cc(F)c1)c1ccccn1`: in the data set on Rattus norvegicus [2], the inhibition in vivo at 25 mg/kg came out at 11%.

In the case of `Fc1ccccc1/N=C(\S)c1ccccn1`, in the data set on Rattus norvegicus [21], the inhibition in vivo at 100 mg/kg was found to be 69%.

In the case of `C[S+]([O-])c1ccc(NC(=S)c2ccccn2)cc1` (centres undefined), the inhibition in vivo at 5 mg/kg in the data set on Rattus norvegicus [13] stood at 54%.
